Experimental data from ChEMBL document CHEMBL3228024, “Prodrug analogues of the antitumor alkaloid camptothecin” (1979).
Activity calls are given as the source filed them. The rule behind the calls is not given here.

Experiments:
[1] = system: L1210; assay: Antitumor activity against mouse L1210 cells allografted in mouse assessed as increase in mouse survival time at 18.9 mg/kg, iv for 4 to 9 days relative to control; format: functional
Outline: (§1)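 Run under NCI protocols 3LE21 (L1210) and 3PS31 (P388) in mice, six mice per test group. Drug was injected daily for 9 days, with 20–30 uninjected control animals. Mean or median survival time of the treated group was divided by that of controls and multiplied by 100, then reported as percentage increase in life span.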

[2] = system: L1210; assay: Antitumor activity against mouse L1210 cells allografted in mouse assessed as increase in mouse survival time at 62.5 mg/kg, iv for 4 to 9 days relative to control; format: functional; outline: as §1
[3] = system: P388; assay: Antitumor activity against mouse P388 cells allografted in mouse assessed as increase in mouse survival time at 5.1 mg/kg, iv for 4 to 9 days relative to control; format: functional; outline: as §1
[4] = system: L1210; assay: Cytotoxicity against mouse L1210 cells; format: functional
[5] = system: P388; assay: Antitumor activity against mouse P388 cells allografted in mouse assessed as increase in mouse survival time at 18.9 mg/kg, iv for 4 to 9 days relative to control; format: functional; outline: as §1
[6] = Cytotoxicity against human 9KB cells; format: functional
[7] = system: L1210; assay: Cytotoxicity against mouse L1210 cells relative to camptothecin; format: functional
[8] = system: P388; assay: Cytotoxicity against mouse P388 cells relative to camptothecin; format: functional
[9] = system: P388; assay: Cytotoxicity against mouse P388 cells; format: functional
[10] = system: L1210; assay: Antitumor activity against mouse L1210 cells allografted in mouse assessed as increase in mouse survival time at 5.1 mg/kg, iv for 4 to 9 days relative to control; format: functional; outline: as §1
[11] = Cytotoxicity against human 9KB cells relative to camptothecin; format: functional
[12] = system: L1210; assay: Antitumor activity against mouse L1210 cells allografted in mouse assessed as increase in mouse survival time at 1.1 mg/kg, iv for 4 to 9 days relative to control; format: functional; outline: as §1
[13] = system: P388; assay: Antitumor activity against mouse P388 cells allografted in mouse assessed as increase in mouse survival time at 0.4 mg/kg, iv for 4 to 9 days relative to control; format: functional; outline: as §1
[14] = system: P388; assay: Antitumor activity against mouse P388 cells allografted in mouse assessed as increase in mouse survival time at 3.3 mg/kg, iv for 4 to 9 days relative to control; format: functional; outline: as §1
[15] = system: L1210; assay: Antitumor activity against mouse L1210 cells allografted in mouse assessed as increase in mouse survival time at 3.3 mg/kg, iv for 4 to 9 days relative to control; format: functional; outline: as §1
[16] = system: L1210; assay: Antitumor activity against mouse L1210 cells allografted in mouse assessed as increase in mouse survival time at 10 mg/kg, iv for 4 to 9 days relative to control; format: functional; outline: as §1
[17] = system: P388; assay: Antitumor activity against mouse P388 cells allografted in mouse assessed as increase in mouse survival time at 1.1 mg/kg, iv for 4 to 9 days relative to control; format: functional; outline: as §1
[18] = system: L1210; assay: Antitumor activity against mouse L1210 cells allografted in mouse assessed as increase in mouse survival time at 0.4 mg/kg, iv for 4 to 9 days relative to control; format: functional; outline: as §1
[19] = system: P388; assay: Antitumor activity against mouse P388 cells allografted in mouse assessed as increase in mouse survival time at 10 mg/kg, iv for 4 to 9 days relative to control; format: functional; outline: as §1
[20] = system: P388; assay: Antitumor activity against mouse P388 cells allografted in mouse assessed as increase in mouse survival time at 45 mg/kg, iv for 4 to 9 days relative to control; format: functional; outline: as §1
[21] = system: P388; assay: Antitumor activity against mouse P388 cells allografted in mouse assessed as increase in mouse survival time at 23 mg/kg, iv for 4 to 9 days relative to control; format: functional; outline: as §1
[22] = system: P388; assay: Antitumor activity against mouse P388 cells allografted in mouse assessed as increase in mouse survival time at 6.4 mg/kg, iv for 4 to 9 days relative to control; format: functional; outline: as §1
[23] = system: P388; assay: Antitumor activity against mouse P388 cells allografted in mouse assessed as increase in mouse survival time at 3.7 mg/kg, iv for 4 to 9 days relative to control; format: functional; outline: as §1
[24] = system: P388; assay: Antitumor activity against mouse P388 cells allografted in mouse assessed as increase in mouse survival time at 11.1 mg/kg, iv for 4 to 9 days relative to control; format: functional; outline: as §1
[25] = system: P388; assay: Antitumor activity against mouse P388 cells allografted in mouse assessed as increase in mouse survival time at 1.2 mg/kg, iv for 4 to 9 days relative to control; format: functional; outline: as §1
[26] = system: L1210; assay: Antitumor activity against mouse L1210 cells allografted in mouse assessed as increase in mouse survival time at 11.1 mg/kg, iv for 4 to 9 days relative to control; format: functional; outline: as §1
[27] = system: L1210; assay: Antitumor activity against mouse L1210 cells allografted in mouse assessed as increase in mouse survival time at 1.2 mg/kg, iv for 4 to 9 days relative to control; format: functional; outline: as §1
[28] = system: L1210; assay: Antitumor activity against mouse L1210 cells allografted in mouse assessed as increase in mouse survival time at 3.7 mg/kg, iv for 4 to 9 days relative to control; format: functional; outline: as §1
[29] = system: HeLa; assay: Antitumor activity against human HeLa cells assessed as inhibition of radioactive thymidine incorporation into acid-insoluble material by DNA sedimentation assay; format: functional, cell-based
[30] = system: B16; assay: Antitumor activity against mouse B16 cells allografted in mouse assessed as increase in mouse survival time at 4 mg/kg, iv for 4 to 9 days relative to control; format: functional
Outline: (§2)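 Run under NCI protocols 3B131 (B-16 melanocytic melanoma) and 3LL32 (Lewis lung carcinoma) in mice, ten mice per test group. Drug was injected every 4 days, with 20–30 uninjected control animals. Mean or median survival of treated mice over that of controls ×100 was reported as percentage increase in life span.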

[31] = system: P388; assay: Antitumor activity against mouse P388 cells allografted in mouse assessed as increase in mouse survival time at 1.6 mg/kg, iv for 4 to 9 days relative to control; format: functional; outline: as §1
[32] = system: P388; assay: Antitumor activity against mouse P388 cells allografted in mouse assessed as increase in mouse survival time at 0.5 mg/kg, iv for 4 to 9 days relative to control; format: functional; outline: as §1
[33] = system: P388; assay: Antitumor activity against mouse P388 cells allografted in mouse assessed as increase in mouse survival time at 4.8 mg/kg, iv for 4 to 9 days relative to control; format: functional; outline: as §1
[34] = system: L1210; assay: Antitumor activity against mouse L1210 cells allografted in mouse assessed as increase in mouse survival time at 0.5 mg/kg, iv for 4 to 9 days relative to control; format: functional; outline: as §1
[35] = system: P388; assay: Antitumor activity against mouse P388 cells allografted in mouse assessed as increase in mouse survival time at 14.3 mg/kg, iv for 4 to 9 days relative to control; format: functional; outline: as §1
[36] = system: L1210; assay: Antitumor activity against mouse L1210 cells allografted in mouse assessed as increase in mouse survival time at 1.6 mg/kg, iv for 4 to 9 days relative to control; format: functional; outline: as §1
[37] = system: B16; assay: Antitumor activity against mouse B16 cells allografted in mouse assessed as increase in mouse survival time at 46 mg/kg, iv for 4 to 9 days relative to control; format: functional; outline: as §2
[38] = system: B16; assay: Antitumor activity against mouse B16 cells allografted in mouse assessed as increase in mouse survival time at 14.6 mg/kg, iv for 4 to 9 days relative to control; format: functional; outline: as §2
[39] = system: Lewis lung carcinoma cell line; assay: Antitumor activity against mouse LLC cells allografted in mouse assessed as increase in mouse survival time at 44.4 mg/kg, iv for 4 to 9 days relative to control; format: functional; outline: as §2
[40] = system: L1210; assay: Antitumor activity against mouse L1210 cells allografted in mouse assessed as increase in mouse survival time at 14.3 mg/kg, iv for 4 to 9 days relative to control; format: functional; outline: as §1
[41] = system: Lewis lung carcinoma cell line; assay: Antitumor activity against mouse LLC cells allografted in mouse assessed as increase in mouse survival time at 4 mg/kg, iv for 4 to 9 days relative to control; format: functional; outline: as §2
[42] = system: L1210; assay: Antitumor activity against mouse L1210 cells allografted in mouse assessed as increase in mouse survival time at 4.8 mg/kg, iv for 4 to 9 days relative to control; format: functional; outline: as §1
[43] = system: Lewis lung carcinoma cell line; assay: Antitumor activity against mouse LLC cells allografted in mouse assessed as increase in mouse survival time at 14.6 mg/kg, iv for 4 to 9 days relative to control; format: functional; outline: as §2
[44] = system: P388; assay: Antitumor activity against mouse P388 cells allografted in mouse assessed as increase in mouse survival time at 62.5 mg/kg, iv for 4 to 9 days relative to control; format: functional
Outline: (§3)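 Mice bearing P388 leukemia (NCI protocol 3PS31), six mice per test, drug injected daily for 9 days (in some tests for only 6 days). Controls were 20–30 animals receiving no injection. Activity was expressed as mean/median survival time of the test group divided by that of the control group ×100.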

[45] = system: L1210; assay: Antitumor activity against mouse L1210 cells allografted in mouse assessed as increase in mouse survival time at 6.5 mg/kg, iv for 4 to 9 days relative to control; format: functional; outline: as §1
[46] = system: P388; assay: Antitumor activity against mouse P388 cells allografted in mouse assessed as increase in mouse survival time at 6.5 mg/kg, iv for 4 to 9 days relative to control; format: functional; outline: as §3
[47] = system: P388; assay: Antitumor activity against mouse P388 cells allografted in mouse assessed as increase in mouse survival time at 2.5 mg/kg, iv for 6 days relative to control; format: functional
Outline: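 NCI P388 protocol 3PS31 in mice, six mice per test group. Drug was injected daily for only 6 days, with 20–30 uninjected controls. The value is the mean or median survival time of treated mice over that of controls ×100, reported as percentage increase in life span.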

CC[C@@](O)(C(=O)NC(C)C)c1cc2n(c(=O)c1CN1CCCC1)Cc1cc3ccccc3nc1-2
T/C [1]: 101% | T/C [2]: 113% | T/C [3]: 111% | ED50 [4]: 6.5 ×10⁻⁵ umol/ml | T/C [5]: 126% | ED50 [6]: 2.2 ×10⁻⁵ umol/ml | Activity [7]: 23% | Activity [8]: 0.13% | ED50 [9]: 1.1 ×10⁻⁴ umol/ml | T/C [10]: 109% | Activity [11]: 7.8%

CC[C@@]1(O)C(=O)OCc2c1cc1n(c2=O)Cc2cc3ccccc3nc2-1 [CAMPTOTHECIN]
T/C [12]: 131% | T/C [13]: 137% | T/C [14]: 204% | T/C [15]: 168% | T/C [16]: 85% | ED50 [4]: 2.8 ×10⁻⁶ umol/ml | T/C [17]: 147% | ED50 [6]: <2.8 ×10⁻⁶ umol/ml | T/C [18]: 114% | ED50 [9]: 8.6 ×10⁻⁶ umol/ml | T/C [19]: 81%

CC[C@@](O)(C(=O)NC(C)C)c1cc2n(c(=O)c1Cn1ccnc1)Cc1cc3ccccc3nc1-2
T/C [20]: 92% | T/C [21]: 89% | T/C [22]: 105%

CC[C@@](O)(C(=O)[O-])c1cc2n(c(=O)c1CO)Cc1cc3ccccc3nc1-2.[Na+]
T/C [13]: 139% | T/C [23]: 85% | T/C [24]: 67% | T/C [25]: 168% | T/C [26]: 74% | T/C [18]: 116% | T/C [27]: 147% | T/C [28]: 114% | inhibition [29]: Active

CCCCCC(=O)OCc1c([C@@](O)(CC)C(=O)NC(C)C)cc2n(c1=O)Cc1cc3ccccc3nc1-2
T/C [30]: 110% | T/C [31]: 107% | T/C [32]: 107% | T/C [33]: 139% | T/C [34]: 105% | ED50 [4]: 5.5 ×10⁻⁴ umol/ml | T/C [35]: 155% | ED50 [6]: 8.1 ×10⁻⁵ umol/ml | T/C [36]: 105% | Activity [7]: 2% | T/C [37]: 109% | Activity [8]: 0.01% | EC50 ([9]; Mus musculus, P388, read-out: ED50 (the source's name)): 1200 nM | T/C [38]: 109% | T/C [39]: 134% | Activity [11]: 29% | T/C [40]: 133% | T/C [41]: 163% | inhibition [29]: Active | T/C [42]: 116% | T/C [43]: 147%

CC[C@@](O)(C(=O)NC(C)C)c1cc2n(c(=O)c1CN1CCCC1)Cc1cc3ccccc3nc1-2.Cl
T/C [44]: 125%

C=CC(=O)OCc1c([C@@](O)(CC)C(=O)NC(C)C)cc2n(c1=O)Cc1cc3ccccc3nc1-2
T/C [45]: 125% | T/C [46]: 155% | ED50 [4]: 7.6 ×10⁻⁴ umol/ml | ED50 [6]: 6.9 ×10⁻⁵ umol/ml | Activity [7]: 2.7% | Activity [8]: 0.45% | ED50 [9]: 3.9 ×10⁻⁴ umol/ml | T/C [47]: 165% | Activity [11]: 25%
